Assay results as given in ChEMBL document CHEMBL5653620, “Activating the Wnt/β-Catenin Pathway for the Treatment of Melanoma--Application of LY2090314, a Novel Selective Inhibitor of Glycogen Synthase Kinase-3” (PLoS One, 2015).
Activity calls are given as the source filed them. No cut-off for these calls is given here.

Target: Glycogen synthase kinase-3 (Homo sapiens) (UniProt P49840+P49841)
Assay: Inhibition of GSK3 in human A-375 cells assessed as reduction in GSK3 phosphorylation at tyr 279 residue level at 20 nM incubated for 0.5 to 8 hrs by western blot analysis
Format: cell-based
Conditions: time 0.5-8 hrs
Method in brief: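 A375 cells treated for up to 8 h. Lysed on ice for 15 min in 1% Triton X100, 25 mM Tris pH 7.5, 150 mM NaCl, 1 mM EDTA/EGTA with protease/phosphatase inhibitors, then freeze-thawed and sonicated. Equal protein run on 4–20% SDS-PAGE and transferred to nitrocellulose. Primary antibodies at 1:1000 in 1% BSA overnight at 4°C (pGSK3 antibody detects pTyr279-GSK3α/pTyr216-GSK3β). HRP anti-rabbit secondary, chemiluminescent detection.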

Chain of Glycogen synthase kinase-3 (Homo sapiens) (P49840 whole entry, looked up): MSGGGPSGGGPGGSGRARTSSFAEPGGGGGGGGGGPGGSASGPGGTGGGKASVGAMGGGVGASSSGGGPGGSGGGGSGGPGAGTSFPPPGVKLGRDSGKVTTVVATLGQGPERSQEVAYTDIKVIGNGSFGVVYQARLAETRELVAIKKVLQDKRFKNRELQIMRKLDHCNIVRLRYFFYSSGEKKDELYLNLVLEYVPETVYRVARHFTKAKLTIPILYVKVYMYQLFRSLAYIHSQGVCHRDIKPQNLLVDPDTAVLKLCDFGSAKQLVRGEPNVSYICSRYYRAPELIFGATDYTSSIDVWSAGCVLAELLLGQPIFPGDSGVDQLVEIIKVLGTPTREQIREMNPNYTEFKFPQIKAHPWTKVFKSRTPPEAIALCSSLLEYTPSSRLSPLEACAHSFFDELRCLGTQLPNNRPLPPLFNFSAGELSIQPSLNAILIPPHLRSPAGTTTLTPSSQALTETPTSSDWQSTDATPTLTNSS
Chain of Glycogen synthase kinase-3 (Homo sapiens) (P49841 whole entry, looked up): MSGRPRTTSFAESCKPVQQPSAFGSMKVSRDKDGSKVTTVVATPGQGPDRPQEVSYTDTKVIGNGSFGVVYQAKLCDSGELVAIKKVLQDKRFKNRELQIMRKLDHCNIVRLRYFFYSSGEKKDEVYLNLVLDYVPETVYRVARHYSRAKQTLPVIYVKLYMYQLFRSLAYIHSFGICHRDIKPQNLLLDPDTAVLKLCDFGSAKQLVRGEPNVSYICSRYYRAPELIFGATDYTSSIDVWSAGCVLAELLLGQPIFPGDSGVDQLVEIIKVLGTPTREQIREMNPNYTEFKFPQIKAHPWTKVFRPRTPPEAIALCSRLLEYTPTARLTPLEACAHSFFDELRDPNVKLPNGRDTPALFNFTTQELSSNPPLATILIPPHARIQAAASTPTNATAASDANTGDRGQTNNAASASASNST

inhibition: Active
Structure (SMILES): O=C1NC(=O)C(c2cnc3ccccn23)=C1c1cn2c3c(cc(F)cc13)CN(C(=O)N1CCCCC1)CC2 [LY-2090314]
